Measurements: ChEMBL document CHEMBL1671856, “Chemical target validation studies of aminopeptidase in malaria parasites using alpha-aminoalkylphosphonate and phosphonopeptide inhibitors” (Antimicrob Agents Chemother, 2008)

How the values were obtained:
[1] = target: T1, Leucine aminopeptidase (Plasmodium falciparum 3D7) (UniProt Q8IL11); assay: Inhibition of leucyl aminopeptidase activity in Plasmodium falciparum 3D7 harboring tPfAP-M17 gene at 0.1 uM using Leu-AMC as a substrate by spectrophotometer in presence of 1 mM CoCl2
T1 sequence (whole entry): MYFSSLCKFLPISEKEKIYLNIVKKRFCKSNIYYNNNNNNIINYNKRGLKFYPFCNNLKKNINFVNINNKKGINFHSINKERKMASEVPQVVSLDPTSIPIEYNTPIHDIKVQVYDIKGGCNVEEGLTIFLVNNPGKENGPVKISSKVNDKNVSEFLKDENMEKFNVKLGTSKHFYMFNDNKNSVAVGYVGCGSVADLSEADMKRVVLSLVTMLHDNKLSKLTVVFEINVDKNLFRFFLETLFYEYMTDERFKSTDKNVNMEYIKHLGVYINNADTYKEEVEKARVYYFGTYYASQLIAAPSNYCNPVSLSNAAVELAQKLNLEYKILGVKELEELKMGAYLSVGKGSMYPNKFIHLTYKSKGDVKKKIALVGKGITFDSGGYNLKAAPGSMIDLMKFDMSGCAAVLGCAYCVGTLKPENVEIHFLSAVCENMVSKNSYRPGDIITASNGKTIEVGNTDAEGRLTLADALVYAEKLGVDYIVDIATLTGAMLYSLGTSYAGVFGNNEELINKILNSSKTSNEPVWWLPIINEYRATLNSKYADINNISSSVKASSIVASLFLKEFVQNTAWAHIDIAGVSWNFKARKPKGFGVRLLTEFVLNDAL

[2] = target: T1, Leucine aminopeptidase (Plasmodium falciparum 3D7); assay: Inhibition of leucyl aminopeptidase activity in Plasmodium falciparum 3D7 at 0.1 uM using Leu-AMC as a substrate by spectrophotometer in presence of 1 mM CoCl2
[3] = Inhibition of porcine kidney leucyl aminopeptidase; design: species or system Sus scrofa
[4] = tested on: Plasmodium falciparum; assay: Inhibition of alanyl aminopeptidase activity in Plasmodium falciparum 3D7 at 10 uM using Ala-AMC as a substrate by spectrophotometer
In short: (§1)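 Cytosolic extract came from free parasites released from infected erythrocytes, then three freeze-thaw cycles and centrifugation at 12,000 x g, 4°C, 20 min. Extract (25 µg/ml final) was preincubated with 0.1 or 10 µM inhibitor in 50 mM Tris-Cl pH 8.0, with or without 1 mM CoCl2, for 15 min at 37°C. Leu-AMC or Ala-AMC (10 µM final) was added. AMC release was read over 30 min (ex 370/em 440 nm).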

[5] = target: T1, Leucine aminopeptidase (Plasmodium falciparum 3D7); assay: Inhibition of leucyl aminopeptidase activity in Plasmodium falciparum 3D7 at 10 uM using Leu-AMC as a substrate by spectrophotometer
In short: as §1

[6] = tested on: Plasmodium falciparum; assay: Antimalarial activity against Plasmodium falciparum 3D7 infected in O-positive human erythrocytes after 72 hrs; format: functional, organism-based; conditions: 3D7, 72 h
In short: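 Asynchronous asexual blood-stage P. falciparum 3D7 were cultured in O+ erythrocytes and exposed to compounds for 72 h. Growth was read by the spectrophotometric parasite lactate dehydrogenase absorbance assay. IC50 values were determined graphically from dose-response curves.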

[7] = target: T1, Leucine aminopeptidase (Plasmodium falciparum 3D7); assay: Inhibition of leucyl aminopeptidase activity in Plasmodium falciparum 3D7 at 0.1 uM using Leu-AMC as a substrate by spectrophotometer
In short: as §1

[8] = target: T2, Aminopeptidase N (Sus scrofa, UniProt P15145); assay: Inhibition of pig kidney microsomal aminopeptidase N
T2 sequence (P15145 whole entry): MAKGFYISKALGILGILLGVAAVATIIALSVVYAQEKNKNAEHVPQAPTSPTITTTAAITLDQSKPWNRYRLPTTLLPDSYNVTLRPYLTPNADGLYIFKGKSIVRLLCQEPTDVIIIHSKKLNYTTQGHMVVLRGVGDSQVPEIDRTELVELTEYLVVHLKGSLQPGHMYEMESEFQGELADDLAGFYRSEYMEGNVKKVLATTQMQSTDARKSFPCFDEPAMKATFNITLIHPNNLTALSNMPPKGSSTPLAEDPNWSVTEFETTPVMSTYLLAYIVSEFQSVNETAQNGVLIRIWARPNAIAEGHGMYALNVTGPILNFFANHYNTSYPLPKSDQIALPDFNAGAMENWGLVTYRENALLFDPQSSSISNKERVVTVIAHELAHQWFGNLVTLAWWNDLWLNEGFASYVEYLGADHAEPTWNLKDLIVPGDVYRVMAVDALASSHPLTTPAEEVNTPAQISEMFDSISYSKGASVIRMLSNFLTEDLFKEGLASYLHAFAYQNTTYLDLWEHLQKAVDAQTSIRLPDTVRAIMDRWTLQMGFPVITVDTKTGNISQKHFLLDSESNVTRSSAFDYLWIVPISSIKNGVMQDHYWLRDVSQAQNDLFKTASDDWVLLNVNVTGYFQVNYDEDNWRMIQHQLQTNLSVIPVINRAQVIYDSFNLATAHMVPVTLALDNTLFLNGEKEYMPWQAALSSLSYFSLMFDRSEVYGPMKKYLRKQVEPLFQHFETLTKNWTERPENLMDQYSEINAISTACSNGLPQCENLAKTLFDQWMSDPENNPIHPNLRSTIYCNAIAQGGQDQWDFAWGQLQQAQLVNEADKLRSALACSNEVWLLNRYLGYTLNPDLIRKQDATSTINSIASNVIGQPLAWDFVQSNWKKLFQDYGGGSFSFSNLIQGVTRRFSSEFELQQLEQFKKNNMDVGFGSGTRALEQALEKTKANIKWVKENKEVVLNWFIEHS

[9] = tested on: Plasmodium falciparum; assay: Inhibition of alanyl aminopeptidase activity in Plasmodium falciparum 3D7 at 0.1 uM using Ala-AMC as a substrate by spectrophotometer
In short: as §1

[10] = target: T1, Leucine aminopeptidase (Plasmodium falciparum 3D7); assay: Inhibition of leucyl aminopeptidase activity in Plasmodium falciparum 3D7 at 10 uM using Leu-AMC as a substrate by spectrophotometer in presence of 1 mM CoCl2

| SMILES | inhibition [1] | inhibition [2] | Ki [3] | inhibition at 10 µM [4] | inhibition [5] | IC50 [6] | inhibition [7] | Ki [8] | inhibition at 0.1 µM [9] | inhibition [10] |
| --- | --- | --- | --- | --- | --- | --- | --- | --- | --- | --- |
| NC(CCCC1CCCCC1)P(=O)(O)O (racemic) | 34% | 51% | 9.57 µM | 95% | 95% | 14 µM | 17% | 41.6 µM | 15% | 91% |
| NC(CCC1CCCCC1)P(=O)(O)O (racemic) | 67% | 43% | 0.21 µM | 94% | 94% | 15 µM | 17% | 37.1 µM | 13% | 91% |
| NC(CCCCc1ccccc1)P(=O)(O)O (racemic) | 61% | 25% | 0.33 µM | 97% | 97% | 22 µM | 28% | 3.69 µM | 28% | 92% |
